This note sets out measurements from ChEMBL document CHEMBL5223158, “Identification of 2-Aminoacyl-1,3,4-thiadiazoles as Prostaglandin E2 and Leukotriene Biosynthesis Inhibitors” (ACS Med Chem Lett, 2023).

Calls of active or inactive are those of the source. The calls are words filed in the database; no cut-off is given here.

One assay has as its system Macrophage. The experiment in a line: Inhibition of 5-LO product formation in Staphylococcus aureus activated human monocyte derived macrophages at 10 uM preincubated for 15 mins followed by Staphylococcus aureus activation for 90 mins by UPLC-MS/MS analysis. In kind it is functional, cell-based. Particulars: time 105.0 min.
Assay [1] relates to J774.A1. The experiment in a line: Modulation of IL-6 production in LPS-stimulated mouse J774.A1 cells at 1 uM incubated for 24 hrs by ELISA. The format is functional, cell-based. The method in brief:
(§1)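 Murine J774A.1 macrophages were stimulated with LPS and exposed to test compounds. IL-6 and PGE2 released were measured in pg/mL. Mean ± SD.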

Assay [2] addresses T1, Polyunsaturated fatty acid 5-lipoxygenase (Homo sapiens, UniProt P09917).
T1 sequence (P09917 whole entry): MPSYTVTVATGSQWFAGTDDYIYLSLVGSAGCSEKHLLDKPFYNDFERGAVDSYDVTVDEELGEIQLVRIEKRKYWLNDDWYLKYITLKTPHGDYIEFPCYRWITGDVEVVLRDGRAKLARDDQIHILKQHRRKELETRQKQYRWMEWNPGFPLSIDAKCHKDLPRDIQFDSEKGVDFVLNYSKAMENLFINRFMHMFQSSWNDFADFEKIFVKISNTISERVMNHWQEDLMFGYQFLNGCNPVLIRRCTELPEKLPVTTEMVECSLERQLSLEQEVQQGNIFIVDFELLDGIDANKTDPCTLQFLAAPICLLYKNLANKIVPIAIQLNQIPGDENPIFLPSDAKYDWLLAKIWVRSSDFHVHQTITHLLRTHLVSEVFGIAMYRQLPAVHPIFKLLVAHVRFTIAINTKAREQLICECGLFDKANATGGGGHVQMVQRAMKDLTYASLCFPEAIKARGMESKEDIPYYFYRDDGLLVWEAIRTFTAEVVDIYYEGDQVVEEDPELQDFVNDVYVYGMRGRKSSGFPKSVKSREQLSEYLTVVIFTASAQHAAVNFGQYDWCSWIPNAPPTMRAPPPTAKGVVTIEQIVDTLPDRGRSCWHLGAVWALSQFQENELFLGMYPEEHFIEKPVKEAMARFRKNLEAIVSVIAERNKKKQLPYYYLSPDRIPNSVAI
Put plainly: Inhibition of human recombinant 5-LO expressed in Escherichia coli BL21 using arachidonic acid as substrate preincubated for 10 mins followed by substrate addition and measured after 10 mins by RP-HPLC analysis.

Assay [3] relates to J774.A1. The experiment in a line: Modulation of PGE2 production in LPS-stimulated mouse J774.A1 cells at 1 uM incubated for 24 hrs by ELISA. In kind it is functional, cell-based. In a few lines: as §1
In another assay the test system is A549. The experiment in a line: Inhibition of PGE2 biosynthesis in IL-1β stimulated human A549 cells incubated for 24 hrs by ELISA. The settings on record: dose 5-10 µM.
In assay [4] the test system is Mus musculus. Put plainly: Anti-inflammatory activity against CD-1 mouse model of zymosan-induced peritonitis assessed as reduction in IL-1beta level at 3 mg/kg, ip pretreated with zymosan for 30 mins followed by compound addition and measured after 4 to 24 hrs by ELISA. Particulars: time 4-24 hrs. The format is functional, organism-based.
Assay [5] concerns Mus musculus. Put plainly: Anti-inflammatory activity against CD-1 mouse model of zymosan-induced peritonitis assessed as reduction in IL-10 level at 3 mg/kg, ip pretreated with zymosan for 30 mins followed by compound addition and measured after 24 hrs by ELISA. The format is functional, organism-based.
In assay [6] the test system is Mus musculus. Put plainly: Anti-inflammatory activity against CD-1 mouse model of zymosan-induced peritonitis assessed as reduction in IL-6 level at 3 mg/kg, ip pretreated with zymosan for 30 mins followed by compound addition and measured after 4 to 24 hrs by ELISA. In kind it is functional, organism-based. Particulars: time 4-24 hrs.
Assay [7] has as its system Mus musculus. Put plainly: Anti-inflammatory activity against CD-1 mouse model of zymosan-induced peritonitis assessed as reduction in PGE2 level at 3 mg/kg, ip pretreated with zymosan for 30 mins followed by compound addition and measured after 4 to 24 hrs by ELISA. The format is functional, organism-based. The settings on record: time 4-24 hrs.
Assay [8] relates to Mus musculus. The experiment in a line: Anti-inflammatory activity against CD-1 mouse model of zymosan-induced peritonitis assessed as reduction in leucocyte recruitment in peritoneal cavity at 3 mg/kg, ip pretreated with zymosan for 30 mins followed by compound addition and measured after 4 to 24 hrs by TC10 automated cell counter analysis. In kind it is functional, organism-based. Particulars: time 4-24 hrs.

Assay [9] deals with Mus musculus. Put plainly: Anti-inflammatory activity against CD-1 mouse model of zymosan-induced peritonitis assessed as reduction in IL-6 level at 10 mg/kg, ip pretreated with zymosan for 30 mins followed by compound addition and measured after 4 to 24 hrs by ELISA. Particulars: time 4-24 hrs. The format is functional, organism-based. The method in brief:
(§2)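 Mice got zymosan 500 mg/kg i.p.; test compound was injected i.p. 30 min later. PBS-only controls were included, along with a dexamethasone (3 mg/kg) reference group. Peritoneal exudate was collected at 4 and 24 h. Total cells were counted, and IL-1β, IL-6, PGE2 and IL-10 were measured in exudate, normalized to exudate levels. Mean ± SD.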

For assay [10], the system named is Mus musculus. Put plainly: Anti-inflammatory activity against CD-1 mouse model of zymosan-induced peritonitis assessed as reduction in PGE2 level at 10 mg/kg, ip pretreated with zymosan for 30 mins followed by compound addition and measured after 4 to 24 hrs by ELISA. The format is functional, organism-based. The settings on record: time 4-24 hrs. The method in brief:
as §2

Assay [11] has as its system Mus musculus. The experiment in a line: Anti-inflammatory activity against CD-1 mouse model of zymosan-induced peritonitis assessed as reduction in leucocyte recruitment in lavage fluid at 1 to 10 mg/kg, ip pretreated with zymosan for 30 mins followed by compound addition and measured after 4 to 24 hrs by TC10 automated cell counter analysis. In kind it is functional, organism-based. The settings on record: dose 1-10 mg/kg, time 4-24 hrs. In a few lines: as §2

The subject of assay [12] is Mus musculus. Put plainly: Anti-inflammatory activity against CD-1 mouse model of zymosan-induced peritonitis assessed as reduction in IL-10 level at 10 mg/kg, ip pretreated with zymosan for 30 mins followed by compound addition and measured after 24 hrs by ELISA. The format is functional, organism-based. In a few lines:
as §2

Assay [13] relates to Mus musculus. The experiment in a line: Anti-inflammatory activity against CD-1 mouse model of zymosan-induced peritonitis assessed as reduction in IL-1beta level at 10 mg/kg, ip pretreated with zymosan for 30 mins followed by compound addition and measured after 4 to 24 hrs by ELISA. Particulars: time 4-24 hrs. The format is functional, organism-based. In a few lines:
as §2

Assay [14] addresses T2, Polyunsaturated fatty acid 5-lipoxygenase (Homo sapiens) (UniProt P09917).
T2 sequence (whole entry): T1 sequence (P09917 whole entry)
Put plainly: Inhibition of human recombinant 5-LO expressed in Escherichia coli BL21 using arachidonic acid as substrate assessed as residual activity at 10 uM preincubated for 10 mins followed by substrate addition and measured after 10 mins by RP-HPLC analysis relative to control. Particulars: time 20.0 min.

Regarding `Cc1cc(C(=O)Nc2nnc(-c3ccc(-c4cccc(O)c4)cc3)s2)cc(Cl)n1`, the “5-LO product formation inhibition (active/inactive)” value with Macrophage is “inactive”.
Regarding `Nc1ccccc1-c1ccc(-c2nnc(NC(=O)c3ccccc3Br)s2)cc1`, the outcome in the assay with J774.A1 [1] was inactive. In the assay with Macrophage, the “5-LO product formation inhibition (active/inactive)” value was “Active”. The half-maximal inhibitory concentration (IC50) in [2] worked out at 24.3 µM. Also, in the assay with J774.A1 [3], the result was Active. Besides, the inhibition entry with A549 is “Dose-Dependent Effect”.
Turning to `C[C@@H]1C[C@H]2[C@@H]3CCC4=CC(=O)C=C[C@]4(C)[C@@]3(F)[C@@H](O)C[C@]2(C)[C@@]1(O)C(=O)CO`, the result in the assay with Mus musculus [4], in the assay on Mus musculus [5], with Mus musculus [6], in the assay with Mus musculus [7] and in the assay with Mus musculus [8] was Active.
As for `O=C(Nc1nnc(-c2ccc(-c3cccc(O)c3)cc2)s1)c1ccccc1Br`, the outcome in the assay on Mus musculus [9], in the assay with Mus musculus [10], in the assay on Mus musculus [11], in the assay on J774.A1 [1], in the assay with J774.A1 [3] and in the assay with Mus musculus [12] was Active. In addition, the result in the assay with Mus musculus [13] was Active. For the same compound, in the assay with Macrophage, the “5-LO product formation inhibition (active/inactive)” value was “Active”. Moreover, in assay [14], the Activity amounted to 125%.
Regarding `Cc1cc(C(=O)Nc2nnc(-c3ccc(-c4ccccc4N)cc3)s2)cc(Cl)n1`, the “5-LO product formation inhibition (active/inactive)” value in the assay on Macrophage was “Active”. The IC50 in [2] was determined as 42.8 µM. For the same compound, in the assay on A549, the inhibition result is “Dose-Dependent Effect”.
In the case of `Nc1ccccc1-c1ccc(-c2nnc(NC(=O)c3c(Cl)ccnc3Cl)s2)cc1`, in the assay with Macrophage, the “5-LO product formation inhibition (active/inactive)” value was “Active”. In addition, the Activity in assay [14] amounted to 75.9%. The inhibition entry with A549 is “Dose-Dependent Effect”.
